According to ChEMBL document CHEMBL1914423, “New imidazo[2,1-b]thiazole derivatives: synthesis, in vitro anticancer evaluation, and in silico studies” (Eur J Med Chem, 2011):

Assay: Antiproliferative activity against human A375P cells after 48 hrs by MTT assay
Assay type: functional, cell-based
Summary of the method: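 A375P cells in DMEM with 10% FBS at 37 °C, 5% CO2. Seeded at 5×10³ cells/well, held 24 h, then treated with 12-point 3-fold serial dilutions for 48 h. Viability by MTT reduction. IC50 values are means of triplicate experiments.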

| SMILES | IC50 [µM] |
| --- | --- |
| COc1cccc(-c2nc3sccn3c2-c2ccnc(NCCNC(=O)Nc3cc(C(F)(F)F)cc(C(F)(F)F)c3)n2)c1 | 4.3 |
| CNC(=O)c1cc(Oc2ccc(NC(=O)Nc3ccc(Cl)c(C(F)(F)F)c3)cc2)ccn1 [SORAFENIB] | 5.6 |
